In ChEMBL document CHEMBL1127667, “Synthesis of benzo-fused benzodiazepines employed as probes of the agonist pharmacophore of benzodiazepine receptors” (J Med Chem, 1994):

Tests used:
[1] = molecular target: GABA-A receptor; anion channel; test: In vitro inhibitory concentration of compound against benzodiazepine receptor from rat cerebral cortex using [3H]- flunitrazepam was evaluated; type: tissue-based
Method in brief: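 Rat cerebral cortex membranes prepared in 50 mM Tris-citrate, pH 7.4, washed three times. About 0.1 mg protein incubated with [3H]flunitrazepam (~1 nM final) and NaCl at 0-4 °C for 60 min. Bound ligand collected by GF/B filtration. IC50 taken from at least six inhibitor concentrations. Mean ± SEM of at least three determinations.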

[2] = molecular target: T1, GABA-A receptor; anion channel (Mus musculus) (UniProt Q8BHJ7+P26048+Q8QZW7+P50571+Q9R0Y8+P22723+A2AMW3+P62812+Q9JLF1+P26049+P22933+Q9D6F4+P63080+P27681+P16305); test: In vivo activity of compound was evaluated against benzodiazepine receptor in mice; type: functional, organism-based
Method in brief: (§1)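 Adult male NIH/Swiss mice, groups of three to eight, given graded ip doses in diluted Emulphor/saline (1:9). Muscle relaxation tested on a wire at 12 min. PTZ given at 15 min: 80 mg/kg to test anticonvulsant action, 40 mg/kg to test proconvulsant action.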

[3] = molecular target: T1, GABA-A receptor; anion channel (Mus musculus); test: In vivo activity against GABA-A benzodiazepine receptor in mice; type: functional, organism-based; design: unit not given here; method in brief: as §1
Mus musculus [4] = species: Mus musculus; test: Compound was tested for anticonvulsant effect in mice; type: functional
Method in brief: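 Male NIH/Swiss mice, 25-30 g, groups of three to eight, given graded ip doses in diluted Emulphor/saline (1:9) or vehicle. PTZ 80 mg/kg injected 15 min after dosing. Protection from PTZ-induced convulsions scored. ED50 derived from the dose-response.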

Mus musculus [5] = species: Mus musculus; test: Compound was tested for myorelaxant effect in mice; type: functional
Method in brief: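 Male NIH/Swiss mice, 25-30 g, groups of three to eight, dosed ip with graded amounts in diluted Emulphor/saline (1:9) or vehicle. At 12 min, mice were hung by the forepaws on a 1.5-mm wire 60 cm above the bench. Three falls within 1 min counted as muscle relaxation. ED50 derived from the dose-response.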

| Compound | IC50 [1] [nM] | also measured |
| --- | --- | --- |
| CN1C(=O)CN=C(c2ccccc2F)c2c(Cl)cccc21 | 150 | Activity [2]: 0 |
| O=C1CN=C(c2ccccc2)c2c(Cl)cccc2N1 | 320 | Activity [2]: 0 |
| O=C1CN=C(c2ccccc2)c2c(ccc3ccccc23)N1 | > 1000 | – |
| CN1C(=O)CN=C(c2ccccc2)c2c1ccc1ccccc21 | > 1000 | – |
| CN1C(=O)CN=C(c2ccccc2F)c2c1ccc1ccccc21 | > 1000 | – |
| O=C1CN=C(c2ccccc2)c2cc(-c3ccccc3)ccc2N1 | – | Activity [3]: 781 |
| CN1C(=O)CN=C(c2ccccc2F)c2cc3ccccc3cc21 | 55 | ED50 (Mus musculus [4]): 15 mg/kg; ED50 (Mus musculus [5]): 15 mg/kg |
| CN1C(=O)CN=C(c2ccccc2)c2cc3ccccc3cc21 | > 1000 | – |
| O=C1CN=C(c2ccccc2F)c2cc3ccccc3cc2N1 | > 1000 | – |
| Cc1cc2c(cc1C)C(c1ccccc1)=NCC(=O)N2 | – | Activity [3]: 132 |
| CCOC(=O)c1ncc2[nH]c3ccc(OCc4ccccc4)cc3c2c1COC | 5 | – |
| Cc1cc2c(cc1Cl)NC(=O)CN=C2c1ccccc1F | 14 | Activity [2]: 0 |
| O=C1CN=C(c2ccccc2F)c2c(ccc3ccccc23)N1 | > 1000 | – |
| O=C1CN=C(c2ccccc2)c2cc(Cl)cc(Cl)c2N1 | – | Activity [3]: 8 |
| O=C1CN=C(c2ccccc2F)c2ccc3ccccc3c2N1 | 120 | – |
| Cc1cc([N+](=O)[O-])cc2c1NC(=O)CN=C2c1ccccc1 | – | Activity [3]: 8.12 |
| CN1C(=O)CN=C(c2ccccc2)c2ccc3ccccc3c21 | > 1000 | – |
| C=Cc1ccc2c(c1)C(c1ccccc1)=NCC(=O)N2 | 24 | Activity [2]: Weak activity |
| O=C1CN=C(c2ccccc2F)c2cc(Cl)c(Cl)cc2N1 | 3.6 | – |
| O=C1CN=C(c2ccccc2)c2cc3ccccc3cc2N1 | 400 | – |
| Cc1cc(C)c2c(c1)C(c1ccccc1)=NCC(=O)N2 | – | Activity [3]: 792 |
| CN1C(=O)CN=C(c2ccccc2)c2cc(Cl)ccc21 | – | Activity [2]: 1.39 |
| CN1C(=O)CN=C(c2ccccc2F)c2ccc3ccccc3c21 | 260 | – |
| O=C1CN=C(c2ccccc2)c2ccc3ccccc3c2N1 | > 1000 | – |
| CN1C(=O)CN=C(c2ccccc2)c2cc(Cl)c(Cl)cc21 | 40 | Activity [2]: Weak activity |
